For data set [1], the system named is Pseudomonas aeruginosa. Nature of the data set: Antibacterial activity against Pseudomonas aeruginosa ATCC 27853 after 18 to 24 hrs by NCCLS M100-S11 two fold serial dilution method. The format is functional.
The test system of data set [2] is Escherichia coli. Nature of the data set: Antibacterial activity against Escherichia coli 08-22 after 18 to 24 hrs by NCCLS M100-S11 two fold serial dilution method. The format is functional.
For data set [3], the system named is Pseudomonas aeruginosa. Nature of the data set: Antibacterial activity against Pseudomonas aeruginosa 09-32 after 18 to 24 hrs by NCCLS M100-S11 two fold serial dilution method. The format is functional.
Data set [4] relates to Streptococcus pneumoniae. In words: Antibacterial activity against Streptococcus pneumoniae 08-4 after 18 to 24 hrs by NCCLS M100-S11 two fold serial dilution method. It is filed as functional.
Data set [5] has as its system Staphylococcus aureus. Nature of the data set: Antibacterial activity against methicillin-resistant Staphylococcus aureus 08-1 after 18 to 24 hrs by NCCLS M100-S11 two fold serial dilution method. It is filed as functional. The procedure, abridged:
(§1)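 Two-fold serial dilution in agar medium. MIC read as the lowest concentration giving complete inhibition of bacterial growth after incubation at 35 °C for 18–24 h.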

Data set [6] concerns Staphylococcus epidermidis. In words: Antibacterial activity against methicillin-sensitive Staphylococcus epidermidis 09-3 after 18 to 24 hrs by NCCLS M100-S11 two fold serial dilution method. The format is functional. The procedure, abridged: as §1
For data set [7], the system named is Staphylococcus aureus. In words: Antibacterial activity against Staphylococcus aureus ATCC 25923 after 18 to 24 hrs by NCCLS M100-S11 two fold serial dilution method. The format is functional. The note with it: ATCC25923.
Data set [8] concerns Escherichia coli. Nature of the data set: Antibacterial activity against Escherichia coli ATCC 25922 after 18 to 24 hrs by NCCLS M100-S11 two fold serial dilution method. The format is functional. The note with it: ATCC25922.
In data set [9] the test system is Klebsiella pneumoniae. In words: Antibacterial activity against Klebsiella pneumoniae 09-23 after 18 to 24 hrs by NCCLS M100-S11 two fold serial dilution method. It is filed as functional.
Data set [10] has as its system Enterococcus faecalis. Nature of the data set: Antibacterial activity against Enterococcus faecalis 08-10 after 18 to 24 hrs by NCCLS M100-S11 two fold serial dilution method. The format is functional.
Data set [11] relates to Pseudomonas aeruginosa. Nature of the data set: Antibacterial activity against Pseudomonas aeruginosa 09-33 after 18 to 24 hrs by NCCLS M100-S11 two fold serial dilution method. The format is functional.
Data set [12] deals with Staphylococcus epidermidis. Nature of the data set: Antibacterial activity against methicillin-sensitive Staphylococcus epidermidis 09-6 after 18 to 24 hrs by NCCLS M100-S11 two fold serial dilution method. It is filed as functional. The procedure, abridged: as §1
Data set [13] concerns Enterococcus faecium. Nature of the data set: Antibacterial activity against Enterococcus faecium 08-7 after 18 to 24 hrs by NCCLS M100-S11 two fold serial dilution method. It is filed as functional.
The test system of data set [14] is Streptococcus pneumoniae. Nature of the data set: Antibacterial activity against Streptococcus pneumoniae 08-2 after 18 to 24 hrs by NCCLS M100-S11 two fold serial dilution method. It is filed as functional.
Data set [15] is described as follows: Cytotoxicity against african green monkey Vero cells after 72 hrs by MTT assay. It is filed as cell-based. The note with it: chlorocebus sabaeus. In short, it runs like this:
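Vero cells were kept in Minimum Essential Medium with Earle's salts plus 10% fetal bovine serum at 37 °C under 5% CO₂. Cells were seeded at 1 × 10⁴ per well and allowed to recover 24 h. Medium was then replaced with assay medium containing compound or no drug, and cells were exposed for 72 h. CC₅₀ is the 50% cellular cytotoxic concentration.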

Data set [16] deals with Klebsiella pneumoniae. Nature of the data set: Antibacterial activity against Klebsiella pneumoniae 09-22 after 18 to 24 hrs by NCCLS M100-S11 two fold serial dilution method. The format is functional.
Data set [17] deals with Staphylococcus epidermidis. In words: Antibacterial activity against methicillin-resistant Staphylococcus epidermidis 09-4 after 18 to 24 hrs by NCCLS M100-S11 two fold serial dilution method. The format is functional. In short, it runs like this:
as §1

The subject of data set [18] is Escherichia coli. In words: Antibacterial activity against Escherichia coli 08-21 after 18 to 24 hrs by NCCLS M100-S11 two fold serial dilution method. The format is functional.
Data set [19] deals with Enterococcus faecium. Nature of the data set: Antibacterial activity against Enterococcus faecium 08-2 after 18 to 24 hrs by NCCLS M100-S11 two fold serial dilution method. It is filed as functional.
Data set [20] deals with Pseudomonas aeruginosa. In words: Antibacterial activity against Pseudomonas aeruginosa 09-34 after 18 to 24 hrs by NCCLS M100-S11 two fold serial dilution method. It is filed as functional.
For data set [21], the system named is Staphylococcus aureus. In words: Antibacterial activity against methicillin-sensitive Staphylococcus aureus 08-1 after 18 to 24 hrs by NCCLS M100-S11 two fold serial dilution method. The format is functional.
Data set [22] concerns Enterococcus faecalis. In words: Antibacterial activity against Enterococcus faecalis 08-12 after 18 to 24 hrs by NCCLS M100-S11 two fold serial dilution method. The format is functional.

Values after ≈ are worked out from the molar mass of the structure shown.

Turning to `CCO/N=C(\C)CN1CCN(c2c(F)cc3c(=O)c(C(=O)O)cn(C4CC4)c3c2OC)CC1C` (stereo not drawn), the MIC in the data set on Pseudomonas aeruginosa [1] was greater than 128 µg/mL; in the data set on Escherichia coli [2], greater than 128 µg/mL; in the data set on Pseudomonas aeruginosa [3], greater than 128 µg/mL; in the data set on Streptococcus pneumoniae [4], 2 µg/mL (≈ 4.21 µM); with Staphylococcus aureus [5] it was 0.25 µg/mL (≈ 0.527 µM); in [6] it was 0.25 µg/mL (≈ 0.527 µM). The MIC against Staphylococcus aureus [7] is 0.125 µg/mL (≈ 0.263 µM); with Escherichia coli [8], 128 µg/mL (≈ 270 µM); with Klebsiella pneumoniae [9] it was greater than 128 µg/mL; in the data set with Enterococcus faecalis [10], greater than 128 µg/mL; with Pseudomonas aeruginosa [11], greater than 128 µg/mL; in [12] it was 0.25 µg/mL (≈ 0.527 µM). In addition, the MIC is greater than 128 µg/mL against Enterococcus faecium [13]; greater than 128 µg/mL in the data set on Streptococcus pneumoniae [14]; greater than 128 µg/mL in the data set on Klebsiella pneumoniae [16]; 0.25 µg/mL (≈ 0.527 µM) in [17]; greater than 128 µg/mL in the data set on Escherichia coli [18]; greater than 128 µg/mL in the data set with Enterococcus faecium [19]. For the same molecule, the MIC in the data set on Pseudomonas aeruginosa [20] was greater than 128 µg/mL; with Staphylococcus aureus [21], 0.25 µg/mL (≈ 0.527 µM); in the data set on Enterococcus faecalis [22], greater than 128 µg/mL. The CC50 at 72 h in data set [15] is 31.2 µg/mL (≈ 65.9 µM).

As to `COc1c(N2CCN(C/C(C)=N/NC(C)=O)C(C)C2)c(F)cc2c(=O)c(C(=O)O)cn(C3CC3)c12` (stereo not drawn), the MIC in the data set with Pseudomonas aeruginosa [1] came out at 4 µg/mL (≈ 8.2 µM); in the data set on Escherichia coli [2] it was 16 µg/mL (≈ 32.8 µM); in the data set on Pseudomonas aeruginosa [3], 0.25 µg/mL (≈ 0.513 µM); in the data set with Streptococcus pneumoniae [4], 0.25 µg/mL (≈ 0.513 µM); in the data set on Staphylococcus aureus [5], 0.25 µg/mL (≈ 0.513 µM); in data set [6] it was 0.25 µg/mL (≈ 0.513 µM). Moreover, the MIC in the data set with Staphylococcus aureus [7] was 0.25 µg/mL (≈ 0.513 µM); with Escherichia coli [8] it was 8 µg/mL (≈ 16.4 µM); against Klebsiella pneumoniae [9], 4 µg/mL (≈ 8.2 µM); against Enterococcus faecalis [10], 16 µg/mL (≈ 32.8 µM); in the data set on Pseudomonas aeruginosa [11], 64 µg/mL (≈ 131 µM); in data set [12] it was 0.25 µg/mL (≈ 0.513 µM). Moreover, the MIC against Enterococcus faecium [13] amounted to 16 µg/mL (≈ 32.8 µM); in the data set with Streptococcus pneumoniae [14], 8 µg/mL (≈ 16.4 µM); in the data set with Klebsiella pneumoniae [16], 0.25 µg/mL (≈ 0.513 µM); in data set [17] it was 0.25 µg/mL (≈ 0.513 µM); in the data set on Escherichia coli [18], 16 µg/mL (≈ 32.8 µM); against Enterococcus faecium [19] it was 16 µg/mL (≈ 32.8 µM). The MIC was determined as 2 µg/mL (≈ 4.1 µM) in the data set with Pseudomonas aeruginosa [20], 0.25 µg/mL (≈ 0.513 µM) with Staphylococcus aureus [21] and 16 µg/mL (≈ 32.8 µM) against Enterococcus faecalis [22]. Further, in [15], half-maximal cytotoxicity (CC50 at 72 h) was put at 707 µg/mL (≈ 1450 µM).

As to `COc1c(N2CCN(CCC#N)C(C)C2)c(F)cc2c(=O)c(C(=O)O)cn(C3CC3)c12` (stereo not drawn), the MIC is 8 µg/mL (≈ 18.7 µM) in the data set on Pseudomonas aeruginosa [1]; 64 µg/mL (≈ 149 µM) with Escherichia coli [2]; 4 µg/mL (≈ 9.34 µM) with Pseudomonas aeruginosa [3]; 4 µg/mL (≈ 9.34 µM) in the data set on Streptococcus pneumoniae [4]; 4 µg/mL (≈ 9.34 µM) against Staphylococcus aureus [5]; 0.25 µg/mL (≈ 0.583 µM) in [6]. Besides, the MIC is 2 µg/mL (≈ 4.67 µM) against Staphylococcus aureus [7]; 16 µg/mL (≈ 37.3 µM) with Escherichia coli [8]; 32 µg/mL (≈ 74.7 µM) against Klebsiella pneumoniae [9]; 64 µg/mL (≈ 149 µM) with Enterococcus faecalis [10]; 128 µg/mL (≈ 299 µM) in the data set with Pseudomonas aeruginosa [11]; 2 µg/mL (≈ 4.67 µM) in data set [12]. The MIC was 32 µg/mL (≈ 74.7 µM) in the data set with Enterococcus faecium [13]; 32 µg/mL (≈ 74.7 µM) against Streptococcus pneumoniae [14]; 32 µg/mL (≈ 74.7 µM) against Klebsiella pneumoniae [16]; 2 µg/mL (≈ 4.67 µM) in data set [17]; 32 µg/mL (≈ 74.7 µM) with Escherichia coli [18]; 32 µg/mL (≈ 74.7 µM) with Enterococcus faecium [19]. Further, the MIC in the data set on Pseudomonas aeruginosa [20] stood at 16 µg/mL (≈ 37.3 µM); with Staphylococcus aureus [21], 4 µg/mL (≈ 9.34 µM); in the data set with Enterococcus faecalis [22] it was 32 µg/mL (≈ 74.7 µM). The molecule also had a CC50 at 72 h in [15] of 500 µg/mL (≈ 1170 µM).

In the case of `CCO/N=C(\C)CCN1CCN(c2c(F)cc3c(=O)c(C(=O)O)cn(C4CC4)c3c2OC)CC1C` (stereo not drawn), the MIC in the data set on Pseudomonas aeruginosa [1] was greater than 128 µg/mL; against Escherichia coli [2], greater than 128 µg/mL; with Pseudomonas aeruginosa [3], 128 µg/mL (≈ 262 µM); against Streptococcus pneumoniae [4], greater than 128 µg/mL; in the data set on Staphylococcus aureus [5], 16 µg/mL (≈ 32.7 µM); in [6], 0.5 µg/mL (≈ 1.02 µM). In addition, the MIC against Staphylococcus aureus [7] was 64 µg/mL (≈ 131 µM); in the data set on Escherichia coli [8], greater than 128 µg/mL; against Klebsiella pneumoniae [9], greater than 128 µg/mL; in the data set with Enterococcus faecalis [10], greater than 128 µg/mL; in the data set on Pseudomonas aeruginosa [11] it was greater than 128 µg/mL; in [12], 0.5 µg/mL (≈ 1.02 µM). For the same molecule, the MIC in the data set on Enterococcus faecium [13] is greater than 128 µg/mL; in the data set with Streptococcus pneumoniae [14] it was 128 µg/mL (≈ 262 µM); in the data set with Klebsiella pneumoniae [16], 128 µg/mL (≈ 262 µM); in [17], 0.5 µg/mL (≈ 1.02 µM); in the data set on Escherichia coli [18] it was greater than 128 µg/mL; against Enterococcus faecium [19], greater than 128 µg/mL. In addition, the MIC in the data set on Pseudomonas aeruginosa [20] was greater than 128 µg/mL; in the data set on Staphylococcus aureus [21] it was 128 µg/mL (≈ 262 µM); with Enterococcus faecalis [22] it was greater than 128 µg/mL. In [15], this molecule had a CC50 at 72 h of 88.4 µg/mL (≈ 181 µM).

Source of the values: ChEMBL document CHEMBL1817648, “Synthesis and in vitro antibacterial activity of a series of novel gatifloxacin derivatives” (Eur J Med Chem, 2011).
